Screening results from PubChem.
Sampled rows, rich in hits. Any-hit rate of the full collection: about 6.1%.
Measles CPE: compounds protecting cells from measles virus cytopathic effect, primary screen, measles RdRp inhibitor project, single point, MLSMR library, absorbance; Measles virus-infected cells, CPE protection; protection (pct of control), % at 4 µM; 140,000 tested, 1.5% active; in the data active = protection mostly above about 24%, no sharp cut-off; inactive = mostly below about 26%
WT yeast gro inh: growth inhibition of WT strain, primary screen, mitochondrial fusion inhibitor project, WT and mutant strains, chemical genetic; mitochondrial fusion phenotypic screen; inhibition, % at 10 µM; 190,000 tested, 2.1% active; AID 1362, 2008; in the data active = inhibition above about 58%; tested in S. cerevisiae
RAM network inh: inhibitors of the yeast RAM network, primary screen, dse1pr::URA3 reporter, 5-FOA selection; 190,000 tested, 1.8% active; S. cerevisiae dse1pr::URA3 reporter, 5-FOA growth OD615, 2 d; analog-sensitive cbk1-as2 kinase mutant strain; inhibition, % at 50 µM;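 active = inhibition above a set limit, 3 SD over mean compound inhibition, cut at about 8.4% in these data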;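 also: inhibition rescues growth on 5-FOA so higher OD means more RAM inhibition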
Yeast lifespan up: compounds extending yeast replicative lifespan, primary screen, S. cerevisiae, OD615; S. cerevisiae growth with nicotinamide; deaD strain in restrictive glucose medium; inhibition of the nicotinamide effect, % at 10 µM; 130,000 tested, 0.68% active;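 active = inhibition above a set limit, placed 3 SD over the median of all compounds, cut at about 26% in these data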
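assay system = DeaD-strain S. cerevisiae | buffer or medium = restrictive glucose medium | reagent = 1.5 mM nicotinamide | compound = 10 µM single point, 0.25% DMSO | incubation = 48 h compound exposure at 30 °C, humidified | signal = OD615 measurement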
BB579 growth dn: growth inhibitors of yeast BB579 in restrictive medium, primary screen, yeast lifespan-shortening project, S. cerevisiae; OD615, 48 h; inhibition, % at 10 µM; 140,000 tested, 0.51% active; AID 804, 2007;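 active = inhibition above a set limit, 3 SD over the mean compound inhibition, cut at about 44% in these data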
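Assay system: S. cerevisiae DeaD strain BB579 yeast. Medium: CSMM-D restrictive synthetic medium containing dextrose (glucose). Times: 4 h cell preincubation, 48 h compound exposure, 30 °C humidified. Signal: OD615 turbidity measurement. Benchmarks: positive control amphotericin B 10 µg/mL.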
DAT uptake mod: changed hDAT dopamine uptake under cocaine IC80, either direction, primary screen, cocaine antagonist project, cell-based, LLC-PK1 hDAT, [14C]-dopamine uptake, MLSMR; LLC-PK1 hDAT cells, [14C]-dopamine uptake with cocaine IC80; actives deviate in either direction; B-score at 10 µM; 110,000 tested, 1.3% active; AID 449768, 2010;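 active = Z score or B-score, a plate-position-corrected score, falls beyond the plate's 99.7% confidence bounds, in either direction; inactive = both scores lie inside the 99.7% bounds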
Target sequence (Q01959 whole entry, looked up): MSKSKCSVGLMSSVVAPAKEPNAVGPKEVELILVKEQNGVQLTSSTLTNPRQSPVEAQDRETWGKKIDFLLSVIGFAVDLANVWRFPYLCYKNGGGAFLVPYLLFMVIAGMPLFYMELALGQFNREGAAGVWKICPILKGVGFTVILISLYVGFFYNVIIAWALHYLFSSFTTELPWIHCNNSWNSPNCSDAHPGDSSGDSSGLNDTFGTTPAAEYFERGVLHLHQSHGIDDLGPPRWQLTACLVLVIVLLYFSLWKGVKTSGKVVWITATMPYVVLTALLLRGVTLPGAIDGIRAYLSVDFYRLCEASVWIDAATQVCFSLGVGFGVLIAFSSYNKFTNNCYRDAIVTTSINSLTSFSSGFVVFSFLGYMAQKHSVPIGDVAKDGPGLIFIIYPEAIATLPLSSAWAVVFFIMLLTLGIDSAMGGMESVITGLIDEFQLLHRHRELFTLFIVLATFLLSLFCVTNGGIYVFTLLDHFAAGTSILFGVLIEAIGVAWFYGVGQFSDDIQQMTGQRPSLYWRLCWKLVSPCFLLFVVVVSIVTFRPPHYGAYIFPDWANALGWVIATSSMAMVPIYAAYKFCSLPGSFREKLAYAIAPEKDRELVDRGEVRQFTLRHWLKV
Numbers stand for hits; - = inactive; . = no result given.

SMILES | Measles CPE | WT yeast gro inh | RAM network inh | Yeast lifespan up | BB579 growth dn | DAT uptake mod
CCOC(C(=O)OCCC[N+](C)(CC)CC)(c1ccccc1)c1ccccc1 | - | - | - | - | - | -
O=C1c2ccccc2C(=O)N1Cc1nc2ccccc2c(=O)n1-c1ccc(Br)cn1 | - | - | - | 77.1 | - | -
COC(=O)C1=C(c2cccc(OC)c2OC)C[C@@H]2CC[C@H]1N2C(=O)NC1CC1 | . | . | . | . | . | -
CCN(CC)CCN=Cc1c(O)n(Cc2ccccc2)c(=O)[nH]c1=O | - | - | - | - | - | -
CN1CC=C2C(C#N)=C(N)C(C#N)(C#N)C(c3ccncc3)C2C1 (stereo not given) | 44.8 | - | - | - | - | -
Fc1ccc2c(c1)nnn2C1CCN(Cc2nnnn2CCc2ccccc2)CC1 | - | - | - | - | - | -
O=C(c1ccccc1)C(CN1CCCC1)c1ccccc1 (stereo not given) | 22.1 | - | - | 56.0 | - | .
Cc1ccc(-n2cc(CNC(C)Cc3cnccn3)c(-c3cccc(C)c3)n2)cc1 (stereo not given) | . | 65.7 | - | . | . | .
CCC(=Nc1ccc(OC)cc1OC)c1c(O)n(C2CCCCC2)c(=O)[nH]c1=O | - | 68.4 | - | - | - | -
COC(=O)C1=C(c2cc3ccccc3o2)C[C@@H]2CC[C@H]1N2C(=O)NCc1ccccc1 | . | . | . | . | . | -
CCOC(=O)C(O)(c1ccc(NC(=O)NC2CCCCC2)cc1)C(F)(F)F (stereo not given) | - | - | - | - | - | -
C[C@H]1CCC[C@@H](O)CCC/C=C/c2cc(O)cc(O)c2C(=O)O1 | 117.1 | - | - | - | - | -
COC(=O)C1=C(c2cccc(OC)c2OC)C[C@@H]2CC[C@H]1N2C(=O)NCC1CC1 | . | . | . | . | . | -
O=C1NC(=S)N(C2CC2)C(=O)/C1=C/c1ccc2c(c1)CCN2CCCCl | - | - | - | 27.4 | - | .
COc1cccc(C2=NOC(C(=O)N3CCC4(CC3)OCCO4)C2)c1 (stereo not given) | - | - | - | - | - | -
CCCCn1c(O)c(C(C)=NC(Cc2c[nH]c3ccccc23)C(=O)OC)c(=O)[nH]c1=O (stereo not given) | - | - | - | - | - | 2.69
O=c1cccc2n1CC1CC2CN(c2ncnc3c2cnn3-c2ccc(Cl)cc2)C1 (stereo not given) | . | . | . | . | . | -
O=C(Oc1c(Cl)cc(Cl)c2ccccc12)N1CCCCC1 | - | 73.3 | 10.3 | - | - | -
COc1ccc(OC)c(NP(=O)(Oc2ccc(Cl)cc2)Oc2ccc(Cl)cc2)c1 | - | - | 11.4 | - | - | .
O=C1c2ccccc2C(=O)N1Cc1nc2ccccc2c(=O)n1-c1cccnc1 | - | - | - | - | - | -
C[C@H]1CCC[C@H](O)CCCCCc2cc(O)cc(O)c2C(=O)O1 | - | - | - | - | - | -
CCC(C)(C)n1nnnc1C(c1cccs1)N1CC=C(c2ccc(F)cc2)CC1 (stereo not given) | - | 71.7 | - | - | - | -
COc1cccc(C2CC3C(=O)C=CC2N3Cc2ccccc2)c1 (stereo not given) | - | - | - | 59.5 | - | .
CCCCn1c(O)c(/C(CC)=N/N2CCCCC2c2cccnc2)c(=O)[nH]c1=S (stereo not given) | - | 58.6 | - | - | - | .
CCCCn1c(O)c(/C=N/N2CCCCC2c2cccnc2)c(=O)[nH]c1=S (stereo not given) | - | - | - | - | - | .
SMILES | Measles CPE | WT yeast gro inh | RAM network inh | Yeast lifespan up | BB579 growth dn | DAT uptake mod
O=P(O)(Oc1ccccc1)OC(c1ccccc1)C(F)(F)F (stereo not given) | . | - | - | . | . | .
CC[N+](C)(CC)CCCOC(=O)C(O)(c1ccccc1)C1CCCCC1 (stereo not given) | 32.4 | - | - | . | - | -
Cc1cccc(OP(=O)(Nc2ccc(F)cc2)Oc2cccc(C)c2)c1 | . | 61.0 | - | . | . | .
C=CCN1C(=O)/C(=C/c2ccc3c(c2)CCCN3CCC)C(=O)NC1=S | - | - | - | - | - | .
NC(=O)c1c(NC(=O)c2ccc(S(=O)(=O)N(CCCl)CCCl)cc2)sc2c1CCCCC2 | - | - | - | - | - | .
C/C(=N\N1CCCCC1c1cccnc1)c1c(O)n(C2CCCCC2)c(=S)[nH]c1=O (stereo not given) | - | 73.8 | - | - | - | .
Cc1cccc(OP(=O)(NCc2ccccc2)Oc2cccc(C)c2)c1 | - | 68.6 | - | - | - | .
Cc1ccc(N2C(=O)NC(=O)/C(=C\C=C\c3ccco3)C2=O)cc1C | - | - | - | 29.0 | - | .
O=C(COc1ccccc1F)N1CCN(CCN2C(=O)c3cccc4cccc(c34)C2=O)CC1 | . | - | - | . | . | .
O=C(Nc1ccc(OC(=O)N2CCCCC2)cc1)N1CCOCC1 | . | - | - | . | . | .
Cc1nonc1-c1nc(-c2nonc2N)n[nH]1 | - | - | - | - | - | -
COc1ccc(NP(=O)(Oc2ccc(Cl)cc2)Oc2ccc(Cl)cc2)cc1OC | - | 65.0 | 9.5 | - | - | .
O=c1c2ccccc2[se]n1-c1ccccc1 | - | 96.6 | - | - | - | -
CCCCN1C(=O)NC(=O)C2(Cc3c(nc4c(C)cccn4c3=O)N3CCc4ccccc4C32)C1=O (stereo not given) | - | 72.0 | - | - | - | .
COc1ccc(CCC(=O)N2CCC3(CC2)OCCO3)cc1 | - | - | - | - | - | -
O=C(Cc1ccccc1)OCCN1CCCCC1 | - | - | - | - | - | -
CN(C)CCN=Cc1c(O)n(CCC2=CCCCC2)c(=O)[nH]c1=O | 33.0 | - | - | - | - | -
CC1(C)C[C@H]2C=C(C=O)[C@]3(C=O)C[C@]3(C)[C@H]2C1 | - | - | - | - | 99.8 | -
CCCCN1C(=O)NC(=O)C2(Cc3c(nc4ccccn4c3=O)N3CCc4ccccc4C32)C1=O (stereo not given) | - | - | - | - | - | -
CCCC12CN3CC(CCC)(CN(C1)C3c1ccccn1)C2=O (stereo not given) | - | - | - | - | - | -
Fc1ccc(C2=CCN(C(c3cccs3)c3nnnn3CCc3ccccc3)CC2)cc1 (stereo not given) | - | - | 10.2 | - | - | -
COc1ccc(NP(=O)(Oc2ccccc2OC)Oc2ccccc2OC)cc1 | - | - | - | - | - | .
Cc1cccc(OP(=O)(Nc2cccnc2)Oc2cccc(C)c2)c1 | - | - | - | - | - | .
O=P(NC(c1ccccc1)c1ccccc1)(Oc1ccccc1)Oc1ccccc1 | - | - | 9.3 | - | - | .
